Test results: publication PMC12306972 (Analytical and bioanalytical chemistry, 2023)

Biological target: EcCATI (type I chloramphenicol acetyltransferase) (Escherichia coli, UniProt P62577)
Experiment: Direct ESI-MS
Assay type: binding
Conditions: for Cooperativity factor α: second ligand of the same type binding to EcCATI:1Ligand; for Cooperativity factor β: third ligand of the same type binding to EcCATI:2Ligands
Procedure, shortened: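 Recombinant E. coli type I CAT (Rosetta2 BL21 DE3; heat step, anion-exchange, gel filtration) desalted into 200 mM ammonium acetate pH ~7.0 and mixed with ligand freshly prepared in the same buffer. Trimer at ~10 μM final, with the protein:ligand ratio varied by ligand. Nano-ESI on a Q-TWIMS-TOF under native-preserving settings. Bound/free abundance ratios were fitted to a stepwise three-site model giving intrinsic Kd, α and β. Values are mean ± SD.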

Chain of EcCATI (type I chloramphenicol acetyltransferase) (P62577 whole entry, looked up): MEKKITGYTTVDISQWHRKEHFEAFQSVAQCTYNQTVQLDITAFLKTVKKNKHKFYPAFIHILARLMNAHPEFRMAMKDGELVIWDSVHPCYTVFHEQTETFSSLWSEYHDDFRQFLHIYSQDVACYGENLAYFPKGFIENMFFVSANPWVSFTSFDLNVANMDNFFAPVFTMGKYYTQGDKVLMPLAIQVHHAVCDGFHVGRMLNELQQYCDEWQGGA

Row | Compound | Cooperativity factor α | Cooperativity factor β
1 | CCSCCNC(=O)CCNC(=O)[C@H](O)C(C)(C)COP(=O)(O)OP(=O)(O)OC[C@H]1O[C@@H](n2cnc3c(N)ncnc32)[C@H](O)[C@@H]1OP(=O)(O)O [S-Et-CoA, S-ethyl-CoA] | 0.8 | 0.5
2 | O=C(N[C@H](CO)[C@H](O)c1ccc([N+](=O)[O-])cc1)C(Cl)Cl [Chl, chloramphenicol] | 0.5 | 0.2
